In ChEMBL document CHEMBL1255457, “Determination of an inoculum effect with various cephalosporins among clinical isolates of methicillin-susceptible Staphylococcus aureus” (2010):
≈ marks a conversion by molar mass, not a printed value.

Tests used:
Assay type in all cases: functional
[1] = system: Staphylococcus aureus; assay: Antibacterial activity against methicillin-susceptible beta-lactamase negative Staphylococcus aureus using 5x10^7 CFU/ml high inoculum after 24 hrs by broth microdilution method
Outline: (§1)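 Clinical MSSA isolates previously typed by Bla (25 type A, 15 type B, 45 type C, 13 blaZ-negative), with TX0117, ATCC 29213 and ATCC 25923 as controls. Broth microdilution per CLSI, read at 24 h. Standard (~5 × 10^5 CFU/ml) or high (~5 × 10^7 CFU/ml) inoculum set by OD, CFU/ml checked at random. MIC90 and geometric mean MIC per group, compared by Mann-Whitney test.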

[2] = system: Staphylococcus aureus; assay: Antibacterial activity against methicillin-susceptible Bla-producing Staphylococcus aureus type A using 5x10^7 CFU/ml high inoculum after 24 hrs by broth microdilution method; outline: as §1
[3] = system: Staphylococcus aureus; assay: Antibacterial activity against methicillin-susceptible Bla-producing Staphylococcus aureus type A using 5x10^5 CFU/ml standard inoculum after 24 hrs by broth microdilution method; outline: as §1
[4] = system: Staphylococcus aureus; assay: Antibacterial activity against methicillin-susceptible beta-lactamase positive Staphylococcus aureus using 5x10^5 CFU/ml standard inoculum after 24 hrs by broth microdilution method; outline: as §1
[5] = system: Staphylococcus aureus; assay: Antibacterial activity against methicillin-susceptible beta-lactamase positive Staphylococcus aureus using 5x10^7 CFU/ml high inoculum after 24 hrs by broth microdilution method; outline: as §1
[6] = system: Staphylococcus aureus; assay: Antibacterial activity against methicillin-susceptible Bla-producing Staphylococcus aureus type C using 5x10^5 CFU/ml standard inoculum after 24 hrs by broth microdilution method; outline: as §1
[7] = system: Staphylococcus aureus; assay: Antibacterial activity against methicillin-susceptible Bla-producing Staphylococcus aureus type C using 5x10^7 CFU/ml high inoculum after 24 hrs by broth microdilution method; outline: as §1
[8] = system: Staphylococcus aureus; assay: Antibacterial activity against methicillin-susceptible beta-lactamase negative Staphylococcus aureus using 5x10^5 CFU/ml standard inoculum after 24 hrs by broth microdilution method; outline: as §1
[9] = system: Staphylococcus aureus; assay: Antibacterial activity against methicillin-susceptible Bla-producing Staphylococcus aureus type B using 5x10^5 CFU/ml standard inoculum after 24 hrs by broth microdilution method; outline: as §1
[10] = system: Staphylococcus aureus; assay: Antibacterial activity against methicillin-susceptible Bla-producing Staphylococcus aureus type B using 5x10^7 CFU/ml high inoculum after 24 hrs by broth microdilution method; outline: as §1

Compound	MIC [1] [µg/mL]	MIC90 [1] [µg/mL]	MIC [4] [µg/mL]	MIC90 [4] [µg/mL]	MIC [5] [µg/mL]	MIC90 [5] [µg/mL]	MIC [8] [µg/mL]	MIC90 [8] [µg/mL]	MIC [2] [µg/mL]	MIC90 [2] [µg/mL]	MIC [3] [µg/mL]	MIC90 [3] [µg/mL]	MIC [6] [µg/mL]	MIC90 [6] [µg/mL]	MIC [7] [µg/mL]	MIC90 [7] [µg/mL]	MIC [9] [µg/mL]	MIC90 [9] [µg/mL]	MIC [10] [µg/mL]	MIC90 [10] [µg/mL]
Nc1nc(/C(=N/O)C(=O)N[C@@H]2C(=O)N3C(C(=O)O)=C(/C=C4\CCN([C@@H]5CCNC5)C4=O)CS[C@H]23)ns1 [CEFTOBIPROLE]	0.3 (≈ 0.561 µM)	0.5 (≈ 0.935 µM)	0.4 (≈ 0.748 µM)	0.5 (≈ 0.935 µM)	0.7 (≈ 1.31 µM)	1 (≈ 1.87 µM)	0.3 (≈ 0.561 µM)	0.5 (≈ 0.935 µM)	0.7 (≈ 1.31 µM)	1 (≈ 1.87 µM)	0.4 (≈ 0.748 µM)	0.5 (≈ 0.935 µM)	0.5 (≈ 0.935 µM)	0.5 (≈ 0.935 µM)	0.7 (≈ 1.31 µM)	1 (≈ 1.87 µM)	0.5 (≈ 0.935 µM)	0.5 (≈ 0.935 µM)	0.7 (≈ 1.31 µM)	2 (≈ 3.74 µM)
CO/N=C(\C(=O)N[C@@H]1C(=O)N2C(C(=O)O)=C(CSc3nc(=O)c(O)nn3C)CS[C@H]12)c1csc(N)n1 [CEFTRIAXONE]	3.1 (≈ 5.59 µM)	4 (≈ 7.21 µM)	2.9 (≈ 5.23 µM)	4 (≈ 7.21 µM)	3.4 (≈ 6.13 µM)	4 (≈ 7.21 µM)	3.1 (≈ 5.59 µM)	4 (≈ 7.21 µM)												
CC(=O)OCC1=C(C(=O)O)N2C(=O)[C@@H](NC(=O)Cc3cccs3)[C@H]2SC1 [CEPHALOTHIN]	0.3 (≈ 0.757 µM)	0.5 (≈ 1.26 µM)	0.5 (≈ 1.26 µM)	1 (≈ 2.52 µM)	1.9 (≈ 4.79 µM)	8 (≈ 20.2 µM)	0.3 (≈ 0.757 µM)	0.5 (≈ 1.26 µM)	2 (≈ 5.04 µM)	8 (≈ 20.2 µM)	0.4 (≈ 1.01 µM)	0.5 (≈ 1.26 µM)	0.6 (≈ 1.51 µM)	1 (≈ 2.52 µM)	3 (≈ 7.57 µM)	8 (≈ 20.2 µM)	0.5 (≈ 1.26 µM)	1 (≈ 2.52 µM)	1.3 (≈ 3.28 µM)	4 (≈ 10.1 µM)

Now from value to compound, other results behind:

MIC [1] [µg/mL]	MIC90 [1] [µg/mL]	MIC [4] [µg/mL]	MIC90 [4] [µg/mL]	MIC [5] [µg/mL]	MIC90 [5] [µg/mL]	MIC [8] [µg/mL]	MIC90 [8] [µg/mL]	Compound	MIC [2] [µg/mL]	MIC90 [2] [µg/mL]	MIC [3] [µg/mL]	MIC90 [3] [µg/mL]	MIC [6] [µg/mL]	MIC90 [6] [µg/mL]	MIC [7] [µg/mL]	MIC90 [7] [µg/mL]	MIC [9] [µg/mL]	MIC90 [9] [µg/mL]	MIC [10] [µg/mL]	MIC90 [10] [µg/mL]
1 (≈ 2.36 µM)	1 (≈ 2.36 µM)			1 (≈ 2.36 µM)	1 (≈ 2.36 µM)			CO/N=C(\C(=O)N[C@@H]1C(=O)N2C(C(=O)O)=C(COC(N)=O)CS[C@H]12)c1ccco1 [CEFUROXIME]												
3.1 (≈ 8.92 µM)	4 (≈ 11.5 µM)	3.9 (≈ 11.2 µM)	4 (≈ 11.5 µM)	10.7 (≈ 30.8 µM)	32 (≈ 92.1 µM)	2.5 (≈ 7.2 µM)	4 (≈ 11.5 µM)	CC1=C(C(=O)O)N2C(=O)[C@@H](NC(=O)[C@H](N)c3ccccc3)[C@H]2SC1 [CEPHALEXIN ANHYDROUS]	10.6 (≈ 30.5 µM)	32 (≈ 92.1 µM)	4.6 (≈ 13.2 µM)	8 (≈ 23 µM)	3.8 (≈ 10.9 µM)	4 (≈ 11.5 µM)	6.6 (≈ 19 µM)	16 (≈ 46.1 µM)	3.3 (≈ 9.5 µM)	4 (≈ 11.5 µM)	14.7 (≈ 42.3 µM)	64 (≈ 184 µM)
0.7 (≈ 1.69 µM)	1 (≈ 2.41 µM)	0.4 (≈ 0.965 µM)	0.5 (≈ 1.21 µM)	0.7 (≈ 1.69 µM)	1 (≈ 2.41 µM)	0.4 (≈ 0.965 µM)	0.5 (≈ 1.21 µM)	CCOc1ccc2ccccc2c1C(=O)N[C@@H]1C(=O)N2[C@@H]1SC(C)(C)[C@@H]2C(=O)O [NAFCILLIN]												
